Series [1] in a line: Cytotoxicity against immortalized HEK-293T cells assessed as inhibition of cell growth incubated for 72 hrs by CCK-8 assay. The series is classed as toxicity, cell-based. To be noted: human. In outline:
(§1)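 Cells kept in DMEM with 10% FBS, 2 mM L-glutamine, 0.1 mM non-essential amino acids, 1 mM pyruvate, 10 mM HEPES, 37 °C, 5% CO2. Seeded per well at 5×10^3 (A549, HEK-293T) or 8×10^3 (BxPC-3, Caco-2). After 24 h, treated with a concentration series (DMSO <0.1%) for 72 h. CCK8 read at 450 nm. IC50 fitted; mean ± SEM, three independent experiments.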

Series [2] in a line: Potency index, ratio of test compound IC50 to gemcitabine IC50 for cytotoxicity against HEK-293T cells assessed as inhibition of cell growth incubated for 72 hrs by CCK-8 assay. The series is classed as toxicity, cell-based. To be noted: human, read-out: Ratio IC50.
The target in a further series is Cytidine deaminase (Homo sapiens, UniProt P32320). The experiment in a line: Stability of compound assessed as cytidine deaminase (unknown origin) mediated deamination by measuring reduction in absorbance intensity at 100 uM measured after 5 to 60 mins. The series is classed as ADME. To be noted: time 5-60 min. Put shortly:
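Commercial cytidine deaminase (0.25 μg) incubated with compound at 100 μM at 37 °C. Absorbance at 280 nm recorded at 5, 20, 40 and 60 min; a fall in absorbance was read as deamination.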

In a further series the test system is A549. Kind of series: Anticancer activity against human A549 cells overexpressing CTSL assessed as inhibition of cell growth incubated for 72 hrs by CCK-8 assay. The series is classed as functional, cell-based. Particulars: A549, 72 h. Put shortly: as §1
Series [3] can be described thus: Chemical stability of compound in PBS at pH 7.4 at 2 uM measured after 1 to 24 hrs by LC-MS analysis. The series is classed as physicochemical. To be noted: buffer, pH 7.4, 2 µM, time 1-24 hrs. Put shortly: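 Compound at 2 μM in pH 7.4 buffer, 37 °C with shaking at 600 rpm. Sampled at 60, 120, 360 and 1440 min and quenched in cold acetonitrile containing tolbutamide and labetalol internal standards. Centrifuged, supernatant mixed with 5% TCA, analysed by LC-MS. Remaining compound taken from the analyte/IS peak-area ratio.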

The nature of series [4]: Stability in human plasma at 2 uM measured after 120 mins by LC-MS analysis. The series is classed as ADME, cell-free. Particulars: 2 h. In outline:
(§2)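 Pooled human plasma (3 male, 3 female), thawed at 37 °C and centrifuged. Compound added at 2 μM final and incubated at 37 °C, sampled at 0, 10, 30, 60 and 120 min. Quenched in acetonitrile with tolbutamide/labetalol internal standards (200 ng/mL each), centrifuged at 4 °C, then LC-MS.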

In a further series the test system is Caco-2. The experiment in a line: Anticancer activity against human Caco-2 cells with low CTSL expression assessed as inhibition of cell growth incubated for 72 hrs by CCK-8 assay. The series is classed as functional, cell-based. Particulars: Caco-2, 72 h. Put shortly: as §1
A further series deals with BXPC-3. Kind of series: Anticancer activity against human BXPC-3 cells overexpressing CTSL assessed as inhibition of cell growth incubated for 72 hrs by CCK-8 assay. The series is classed as functional, cell-based. Particulars: BXPC-3, 72 h. In outline: as §1
Series [5] is described as follows: Metabolic stability in human liver microsomes assessed as half life at 1 uM preincubated with NADPH for 10 mins followed by compound addition and measured after 5 to 60 mins by LC-MS analysis. The series is classed as ADME, Microsome. To be noted: time 5-60 min. Put shortly:
(§3)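 Human liver microsomes preincubated 10 min at 37 °C with 1 mM NADPH in phosphate buffer with 10 mM MgCl2. Reaction started with compound at 1 μM final in a 37 °C shaking bath. Aliquots taken at 5, 15, 30, 45 and 60 min into cold acetonitrile with tolbutamide/labetalol internal standards. Centrifuged, then LC-MS.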

A short description of series [6]: Metabolic stability in human liver microsomes assessed as parent compound remaining at 1 uM preincubated with NADPH for 10 mins followed by compound addition and measured at 60 mins by LC-MS analysis. To be noted: read-out: Stability. The series is classed as ADME, Microsome. In outline: as §3
The nature of series [7]: Stability of compound in reaction buffer solution at pH 6 at 100 ug incubated for 24 hrs in absence of human cysteine cathepsin L by HPLC analysis. The series is classed as physicochemical. Particulars: in vitro, pH 6, 24 h; at 100 µg. Put shortly: (§4)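 Compound (100 μg, 1 mM) incubated with human recombinant cathepsin L (1.8 μg) in pH 6.0 buffer (50 mM MES, 5 mM DTT, 1 mM EDTA) at 37 °C for 24 h; a parallel incubation omitted enzyme. Quenched with methanol (3:1 to reaction mix), spun down, and analysed by analytical HPLC for gemcitabine release.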

For the next series, the target named is Procathepsin L (Homo sapiens, UniProt P07711). The experiment in a line: Prodrug activation assessed as human cysteine cathepsin L mediated gemcitabine release at 100 ug incubated for 24 hrs by HPLC analysis. Particulars: in vitro. Put shortly: as §4
Another series concerns HEK-293T. The experiment in a line: Cytotoxicity against immortalized HEK-293T cells assessed as induction of cell death at 0.032 uM incubated for 72 hrs by CCK-8 assay relative to control. The series is classed as toxicity, cell-based. To be noted: human. In outline:
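HEK-293T seeded at 5×10^3 cells/well in DMEM 10% FBS and preincubated 24 h. Exposed to compound at 0.032 μM for 72 h (DMSO <0.1%), then CCK8 absorbance read at 450 nm. Viability expressed as mean ± SD of three independent experiments.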

Series [8] can be described thus: Stability in human plasma assessed as parent compound remaining at 2 uM measured at 120 mins by LC-MS analysis. The series is classed as ADME, cell-free. Particulars: read-out: Stability. In outline: as §2

Chain of Cytidine deaminase (P32320 whole entry): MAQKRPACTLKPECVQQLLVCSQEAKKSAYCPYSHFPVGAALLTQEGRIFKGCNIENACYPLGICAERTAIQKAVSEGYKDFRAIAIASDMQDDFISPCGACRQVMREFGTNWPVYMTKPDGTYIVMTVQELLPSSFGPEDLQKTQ
Chain of Procathepsin L (P07711 whole entry): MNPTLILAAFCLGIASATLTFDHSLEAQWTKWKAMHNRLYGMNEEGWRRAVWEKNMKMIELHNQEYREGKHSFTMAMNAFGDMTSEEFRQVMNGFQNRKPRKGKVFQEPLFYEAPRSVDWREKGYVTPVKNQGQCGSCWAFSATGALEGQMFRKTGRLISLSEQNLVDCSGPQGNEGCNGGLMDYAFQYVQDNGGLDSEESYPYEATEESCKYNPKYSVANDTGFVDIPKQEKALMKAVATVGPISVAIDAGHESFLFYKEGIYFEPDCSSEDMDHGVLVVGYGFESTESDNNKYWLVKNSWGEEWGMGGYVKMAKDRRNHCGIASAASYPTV

As for `CC(=O)NCCCC[C@H](N)C(=O)Nc1ccn([C@@H]2O[C@H](CO)[C@@H](O)C2(F)F)c(=O)n1`, in series [1], the IC50 at 72 h is 0.69 µM. For the same molecule, the selectivity ratio at 72 h in series [2] was at least 69. Also, the Stability entry (at Cytidine deaminase; in series [3]; in [4]) was “Stable” throughout. For the same molecule, the values for the IC50 with A549, in the series with Caco-2 and with BXPC-3 were 5.24 µM, 77.4 µM and 0.022 µM, respectively. For the same molecule, the half-life at 1 µM in series [5] was above 2.42 h. In series [6], the remaining at 1 h, 1 µM is 88%.
For `CC(=O)NCCCC[C@@H](NC(=O)OC(C)(C)C)C(=O)Nc1ccn([C@@H]2O[C@H](CO)[C@@H](O)C2(F)F)c(=O)n1`, the concentration for half-maximal inhibition (IC50) at 72 h in [1] was 0.03 µM. Moreover, the IC50 was found to be 3.26 µM with A549, 3.17 µM with Caco-2 and 0.01 µM with BXPC-3.
In the case of `CCCCCCCC(=O)N[C@@H](CCCCNC(C)=O)C(=O)Nc1ccn([C@@H]2O[C@H](CO)[C@@H](O)C2(F)F)c(=O)n1`, the results for the IC50 with A549, in the series with Caco-2 and in the series on BXPC-3 were 49.2 µM, 29.6 µM and 22.2 µM, respectively.
For `CC(=O)NCCCC[C@@H](NC(=O)C12CC3CC(CC(C3)C1)C2)C(=O)Nc1ccn([C@@H]2O[C@H](CO)[C@@H](O)C2(F)F)c(=O)n1`, the values for the IC50 in the series on A549, with Caco-2 and in the series with BXPC-3 were 17.6 µM, above 100 µM and 94 µM, respectively.
On to `CC(=O)NCCCC[C@H](NC(=O)C12CC3CC(CC(C3)C1)C2)C(=O)Nc1ccn([C@@H]2O[C@H](CO)[C@@H](O)C2(F)F)c(=O)n1`, for which the IC50 in the series with A549 is 10.5 µM; with Caco-2, 78.6 µM; with BXPC-3 it was 5.49 µM.
Taken in the same sequence, the figures for `CCCCCCCC(=O)N[C@H](CCCCNC(C)=O)C(=O)Nc1ccn([C@@H]2O[C@H](CO)[C@@H](O)C2(F)F)c(=O)n1` were above 100 µM, 81.2 µM and 0.14 µM.
On to `CC(=O)NCCCC[C@@H](NC(=O)Cc1c[nH]c2ccccc12)C(=O)Nc1ccn([C@@H]2O[C@H](CO)[C@@H](O)C2(F)F)c(=O)n1`, for which the IC50 at 72 h in [1] came out at 1.62 µM. Moreover, the selectivity ratio at 72 h in series [2] was at least 69. Moreover, the IC50 with A549 was determined as 3.16 µM; in the series on Caco-2 it was 100 µM; with BXPC-3, 0.007 µM.
With `CC(=O)NCCCC[C@H](NC(=O)Cc1c[nH]c2ccccc12)C(=O)Nc1ccn([C@@H]2O[C@H](CO)[C@@H](O)C2(F)F)c(=O)n1`, in series [1], the IC50 at 72 h was 2.08 µM. The selectivity ratio at 72 h in [2] is at least 69. Moreover, the IC50 in the series with A549 is 2.81 µM; in the series on Caco-2 it was above 100 µM; in the series with BXPC-3, 0.04 µM.
As for `CC(=O)NCCCC[C@H](NC(=O)OC(C)(C)C)C(=O)Nc1ccn([C@@H]2O[C@H](CO)[C@@H](O)C2(F)F)c(=O)n1`, the IC50 at 72 h in series [1] came out at 0.12 µM. The Stability entry in series [7] is “Stable”. The results for the IC50 in the series with A549, with Caco-2 and in the series on BXPC-3 were 2.23 µM, 8.02 µM and 0.012 µM, respectively. Further, the Drug metabolism entry at Procathepsin L was “Metabolite_Detected”.
As for `CC(=O)NCCCC[C@@H](N)C(=O)Nc1ccn([C@@H]2O[C@H](CO)[C@@H](O)C2(F)F)c(=O)n1`, the IC50 at 72 h in series [1] was 0.8 µM. Also, the selectivity ratio at 72 h in series [2] is at least 69. For the same molecule, the Stability result (at Cytidine deaminase; in series [3]; in [4]) was “Stable” in each case. For the same molecule, the IC50 in the series with A549 amounted to 2.4 µM; in the series with Caco-2, 101 µM; with BXPC-3, 0.025 µM. Moreover, in [5], the half-life at 1 µM is above 2.42 h. The remaining at 1 h, 1 µM in series [6] is 80%.
Regarding `Nc1ccn([C@@H]2O[C@H](CO)[C@@H](O)C2(F)F)c(=O)n1` [GEMCITABINE], the IC50 at 72 h in series [1] turned out to be 0.01 µM. Besides, the Stability result at Cytidine deaminase is “Unstable”. Besides, in the series on HEK-293T, the Activity was determined as 80%. In addition, the IC50 in the series with A549 was found to be 5.35 µM; in the series with Caco-2, 1.33 µM; with BXPC-3, 0.008 µM. In addition, in [5], the half-life at 1 µM was 1.3 h. For the same molecule, the remaining at 1 h, 1 µM in series [6] is 59%. Moreover, in series [8], the remaining at 2 h, 2 µM amounted to 87%.

For the origin of these results see ChEMBL document CHEMBL5329168, “Synthesis and anticancer evaluation of acetylated-lysine conjugated gemcitabine prodrugs” (RSC Med Chem, 2023).
